This note sets out measurements from ChEMBL document CHEMBL4038313, “Expanding the Antiviral Spectrum of 3-Fluoro-2-(phosphonomethoxy)propyl Acyclic Nucleoside Phosphonates: Diamyl Aspartate Amidate Prodrugs” (J Med Chem, 2017).

pEC50, pIC50: −log10 of the molar value.

The subject of data set [1] is Human immunodeficiency virus 1. The data set can be described thus: Antiviral activity against CXCR4-tropic HIV-1 NL4-3 infected in human TZM-bl cells assessed as inhibition of virus-induced cytopathic effect preincubated with cells for 30 mins followed by viral infection measured after 48 hrs in presence of p-24 HIV-1 Ag by luciferase reporter gene assay. The format is functional, cell-based. To be noted: Human immunodeficiency virus 1, NL4-3, TZM-bl. In a few lines: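 TZM-bl cells, 1 × 10^4 per well in DMEM with 10% FBS and 10 mM […], incubated 30 min at 37 °C with compound. Then HIV-1 NL4.3 (X4) or BaL (R5) added at 100 pg p24 Ag per well. After 48 h, cells lysed with luciferase substrate. Tat-induced luminescence read after 10 min dark incubation as a measure of replication.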

The nature of data set [2]: Cytotoxicity against human TZM-bl cells assessed as cell viability by tetrazolium dye assay. The format is cell-based.
In data set [3] the test system is Human immunodeficiency virus 1. Put plainly: Antiviral activity against CXCR4-tropic HIV-1 NL4-3 infected in human PHA-stimulated PBMC assessed as inhibition of viral replication by measuring reduction in p24 antigen production preincubated with cells for 30 mins followed by viral infection measured on day 10 post infection in presence of IL-2 by ELISA. The format is functional. The following applies: Human immunodeficiency virus 1, NL4-3. In a few lines:
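PBMCs stimulated with 2 μg/mL PHA for 3 days at 37 °C, then 5 × 10^5 cells/ml preincubated 30 min at 37 °C with serial compound dilutions plus 2 ng/mL IL-2. Infected with 1500 pg/well HIV-1 BaL or 500 pg/well other isolates. IL-2 re-added on days 3 and 6. Supernatant p24 Ag measured by ELISA at day 10. EC50 is 50% inhibition of replication.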

Data set [4] can be described thus: Selectivity index, ratio of CC50 for human TZM-bl cells to EC50 for CXCR4-tropic HIV-1 NL4-3 infected in human TZM-bl cells. The format is toxicity, cell-based. To be noted: read-out: Ratio CC50/EC50.
The nature of data set [5]: Selectivity index, ratio of CC50 for human TZM-bl cells to EC50 for CCR5 tropic HIV1 BaL infected in human TZM-bl cells. In kind it is toxicity, cell-based. To be noted: read-out: Ratio CC50/EC50.
The nature of data set [6]: Selectivity index, ratio of CC50 for human PHA-stimulated PBMC to IC50 for CXCR4-tropic HIV-1 NL4-3 infected in human PHA-stimulated PBMC.
Data set [7] can be described thus: Selectivity index, ratio of CC50 for human PHA-stimulated PBMCs to IC50 for CCR5 tropic HIV1 BaL infected in human PHA-stimulated PBMC.
Data set [8] has as its system Human immunodeficiency virus 1. The data set can be described thus: Selectivity ratio of EC50 for tenofovir-resistant CXCR4-tropic HIV-1 NL4-3 harboring reverse transcriptase K65R mutant infected in human MT4 cells to EC50 for CXCR4-tropic HIV-1 NL4-3 infected in human MT4 cells. The format is functional. In a few lines:
(§1)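 MT-4 cells, 1 × 10^4 per well, given compound dilutions and wild-type NL4-3 or K65R NL4-3. Virus titred to give 85–95% cell killing at day 6. Incubated 6 days at 37 °C, 5% CO2. Viability read by XTT at 450/650 nm. EC50 from CPE reduction and toxicity from uninfected drug wells, by four-parameter fit. Fold change is K65R EC50 over wild-type EC50.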

Data set [9] can be described thus: Cytotoxicity against human MT4 cells assessed as reduction in cell viability after 6 days by XTT tetrazolium dye-based assay. The essentials: as §1
Data set [10] is described as follows: Cytotoxicity against human HepG2.2.15 cells assessed as cell viability by tetrazolium dye uptake assay. In kind it is cell-based, HepG2 2.2.15. The essentials:
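HepG2.2.15 cells (two integrated copies of HBV ayw1 genome) were seeded at 1.5 × 10^4 cells/well in DMEM with 2% FBS, 380 μg/mL G418, glutamine, antibiotics and nonessential amino acids. After 16−24 h, medium with various compound concentrations was added in triplicate and renewed on day 3. After 6 days of treatment, viability was read by MTS uptake and CC50 was calculated.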

Another data set relates to Human alphaherpesvirus 3. Put plainly: Antiviral activity against thymidine kinase deficient Varicella-Zoster virus 07-1 infected in HEL cells assessed as inhibition of plaque formation. In kind it is functional, cell-based. To be noted: Human alphaherpesvirus 3, 07-1, HEL. In a few lines:
(§2)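 HEL fibroblast monolayers inoculated with 100 CCID50 HCMV (AD-169, Davis) or 20 PFU VZV (TK+ Oka, TK− 07-1). Adsorbed 1–2 h, inoculum removed, then incubated with compound dilutions. HCMV cytopathicity or VZV plaques scored once untreated infected controls reached completion. EC50 is 50% reduction. SI is CC50/EC50, and the potency ratio is the ratio of EC50s.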

A short description of data set [11]: Stability of the compound in pH 1 buffer at 2 mg after 5 hrs by 31P NMR spectroscopy. In kind it is physicochemical. To be noted: pH 1, 5 h. In a few lines:
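2.0 mg compound in 0.2 mL acetone-d6 plus 0.3 mL pH 1 buffer (equal parts 0.2 M HCl and 0.2 M KCl). In situ 31P NMR (202 MHz) at 37 °C, spectra every 30 min over 14 h.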

Data set [12] can be described thus: Half life in human liver microsomes at 0.1 uM in presence of NADPH by HPLC-MS/MS method. The format is ADME, microsome. In a few lines: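 Pooled human liver microsomes preincubated 10 min at 37 °C with an NADPH-regenerating system (1 mM NADP, 5 mM G6P, G6PDH) in pH 7.4 phosphate with 3 mM MgCl2 and 1 mM EDTA. Compound added at final 0.1 μM and sampled at 0–60 min into acetonitrile/methanol. Analysed by HPLC-MS/MS, mean of two experiments.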
On the technique in general: Liver microsomes are vesicles of endoplasmic reticulum, rich in cytochrome P450 enzymes.

A short description of data set [13]: Selectivity index, ratio of CC50 for HEL cells to EC50 for thymidine kinase deficient Varicella-Zoster virus 07-1. In kind it is toxicity. The following applies: human, read-out: Ratio CC50/EC50. The essentials:
as §2

Data set [14] deals with Human immunodeficiency virus 1. The data set can be described thus: Potency index, ratio of (S)-9-[3-Fluoro-2-(phosphonomethoxy)propyl]adenine EC50 to compound EC50 for CXCR4-tropic HIV-1 NL4-3 infected in human TZM-bl cells. The format is functional.
Data set [15] in a line: Selectivity index, ratio of CC50 for HepG2.2.15 cells to EC50 for HBV ayw1 infected in human HepG2(2.2.15) cells assessed as reduction in viral replication by measuring intracellular viral DNA copy. The essentials: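 Run as the HepG2.2.15 6-day assay (triplicate compound, medium with compound renewed at day 3). At the end, total intracellular DNA was isolated from the cells and HBV DNA copy number measured by TaqMan qPCR. EC50/EC90 derived; SI is CC50/EC50.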

Broadly, the pEC50 is the negative decadic logarithm of the EC50, by convention in mol/L. For orientation: CC50 means the concentration at which the toxic effect on the cells reaches its halfway point. By pIC50 is commonly meant the negative decadic logarithm of the IC50, by convention in mol/L. In general, half-life refers to the time needed for the level to fall by half in the phase considered. On to `CCCCCOC(=O)C[C@H](NP(=O)(CO[C@H](CF)Cn1cnc2c(N)ncnc21)Oc1ccccc1)C(=O)OCCCCC` (stereo partly specified), for which the pEC50 is 8.00 in [1] and 7.24 in the data set with Human alphaherpesvirus 3. In addition, the CC50 in data set [2] is 33.2 µM; in [10], 20.3 to 22.6 µM. The pIC50 in data set [3] is 8.52. Further, the results for the selectivity ratio in [4], in [5] and in data set [13] were 3320, 7910 and 34, respectively. The “Ratio CC50/IC50” value in data set [6] was greater than 827; in data set [7], greater than 113. The “Ratio EC50” value is recorded as 5.7 in data set [8] and 600 in data set [14]. Also, in data set [9], the CC50 at 144 h is greater than 1000 nM. The Stability result in [11] is “Stable”. For the same compound, the half-life at 0.1 µM in [12] came to 2 min. Also, the “Ratio CC50/EC50” value in [15] was found to be 1017.
